Reference: ChEMBL document CHEMBL2390947, “New insight into adenosine receptors selectivity derived from a novel series of [5-substituted-4-phenyl-1,3-thiazol-2-yl] benzamides and furamides” (Eur J Med Chem, 2013)

Tests used:
Homo sapiens [1] = species on record: Homo sapiens; test: Selectivity ratio of Ki for human adenosine A2A receptor to Ki for human adenosine A3 receptor
Homo sapiens [2] = species on record: Homo sapiens; test: Selectivity ratio of Ki for human adenosine A2B receptor to Ki for human adenosine A3 receptor
[3] = target: T1, Adenosine receptors; A1 & A3 (Homo sapiens) (UniProt P30542+P0DMS8); test: Selectivity ratio of Ki for human adenosine A1 receptor to Ki for human adenosine A3 receptor
Adenosine receptor A1 = target: T2, Adenosine receptor A1 (Homo sapiens, UniProt P30542); test: Displacement of [3H]CCPA from human adenosine A1 receptor expressed in CHO cells; format: cell-based
T2 sequence (P30542 whole entry): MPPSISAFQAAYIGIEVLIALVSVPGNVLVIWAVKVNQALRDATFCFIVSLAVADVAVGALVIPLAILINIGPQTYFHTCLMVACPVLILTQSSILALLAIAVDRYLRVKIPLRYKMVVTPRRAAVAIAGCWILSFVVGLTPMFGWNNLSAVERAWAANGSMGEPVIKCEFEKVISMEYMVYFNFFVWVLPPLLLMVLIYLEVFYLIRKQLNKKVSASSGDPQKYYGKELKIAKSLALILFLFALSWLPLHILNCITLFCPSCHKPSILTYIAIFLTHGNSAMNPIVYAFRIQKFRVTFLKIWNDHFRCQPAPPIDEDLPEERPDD
Outline: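 Agonist radioligand competition on membranes from CHO cells stably transfected with human A1 receptor (1000 × g spin to clear debris, crude membranes pelleted at 100,000 × g, stored at -80 °C). Tracer 1 nM [3H]CCPA; non-specific binding defined with 1 mM theophylline. Ki computed from competition curves.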

Adenosine receptor A2a = Adenosine receptor A2a (Homo sapiens, UniProt P29274); test: Displacement of [3H]NECA from human adenosine A2A receptor expressed in CHO cells; format: cell-based
Sequence of Adenosine receptor A2a (P29274 whole entry): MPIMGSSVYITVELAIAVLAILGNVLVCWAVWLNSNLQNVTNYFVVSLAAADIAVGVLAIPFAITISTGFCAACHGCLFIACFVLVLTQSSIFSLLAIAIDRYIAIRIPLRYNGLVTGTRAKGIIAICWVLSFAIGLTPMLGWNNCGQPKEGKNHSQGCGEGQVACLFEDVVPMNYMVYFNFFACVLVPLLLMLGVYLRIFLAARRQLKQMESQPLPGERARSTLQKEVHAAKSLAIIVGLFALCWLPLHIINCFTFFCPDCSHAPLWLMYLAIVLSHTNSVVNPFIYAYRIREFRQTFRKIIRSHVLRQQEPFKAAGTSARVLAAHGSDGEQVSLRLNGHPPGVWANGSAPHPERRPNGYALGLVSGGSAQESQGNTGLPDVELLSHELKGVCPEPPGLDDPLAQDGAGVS
Outline: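 Membranes prepared from stably transfected CHO cells expressing human A2A receptor by two-step centrifugation (1000 × g, then 100,000 × g), frozen and kept at -80 °C. Competition against 30 nM [3H]NECA, with 100 µM R-PIA for non-specific binding. Ki obtained by competition-curve fitting.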

Adenosine receptor A2b = target: T3, Adenosine receptor A2b (Homo sapiens, UniProt P29275); test: Antagonist activity at human adenosine A2B receptor expressed in CHO cells assessed as inhibition of NECA-stimulated adenylyl cyclase activity; format: functional, cell-based
T3 sequence (P29275 whole entry): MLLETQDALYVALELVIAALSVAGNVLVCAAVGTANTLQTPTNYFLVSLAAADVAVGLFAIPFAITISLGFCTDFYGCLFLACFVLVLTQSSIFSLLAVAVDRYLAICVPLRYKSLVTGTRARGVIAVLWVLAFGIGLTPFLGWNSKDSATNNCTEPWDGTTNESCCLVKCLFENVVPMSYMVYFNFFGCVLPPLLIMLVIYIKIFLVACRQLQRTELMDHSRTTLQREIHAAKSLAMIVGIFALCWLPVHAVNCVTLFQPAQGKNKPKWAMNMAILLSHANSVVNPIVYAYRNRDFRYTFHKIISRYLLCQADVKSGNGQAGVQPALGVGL
Outline: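 Affinity at human A2B receptor taken from inhibition of NECA-stimulated adenylyl cyclase activity. Membranes from stably transfected CHO cells were obtained by a single high-speed spin of the homogenate, resuspended in 50 mM Tris/HCl pH 7.4 and used at once.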

Adenosine receptor A3 = target: T4, Adenosine receptor A3 (Homo sapiens, UniProt P0DMS8); test: Displacement of [3H]HEMADO from human adenosine A3 receptor expressed in CHO cells; format: cell-based
T4 sequence (P0DMS8 whole entry): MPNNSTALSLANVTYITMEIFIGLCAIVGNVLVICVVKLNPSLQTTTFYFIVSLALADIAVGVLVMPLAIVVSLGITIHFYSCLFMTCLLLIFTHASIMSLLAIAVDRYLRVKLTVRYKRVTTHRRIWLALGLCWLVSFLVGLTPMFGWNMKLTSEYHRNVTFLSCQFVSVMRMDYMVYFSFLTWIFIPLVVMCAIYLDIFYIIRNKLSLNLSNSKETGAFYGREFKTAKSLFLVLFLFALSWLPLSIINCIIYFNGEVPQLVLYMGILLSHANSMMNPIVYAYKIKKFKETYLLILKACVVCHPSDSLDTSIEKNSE
Outline: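 Human A3 receptor binding in membranes from stably transfected CHO cells (low-speed then 100,000 × g pellet, stored at -80 °C). Radioligand was the agonist [3H]HEMADO at 1 nM; non-specific binding measured with 100 µM R-PIA. Ki values derived from competition experiments.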

[4] = target: T1, Adenosine receptors; A1 & A3 (Homo sapiens); test: Selectivity ratio of Ki for human adenosine A3 receptor to Ki for human adenosine A1 receptor
Homo sapiens [5] = species on record: Homo sapiens; test: Selectivity ratio of Ki for human adenosine A2A receptor to Ki for human adenosine A1 receptor
Homo sapiens [6] = species on record: Homo sapiens; test: Selectivity ratio of Ki for human adenosine A3 receptor to Ki for human adenosine A2A receptor
Homo sapiens [7] = species on record: Homo sapiens; test: Selectivity ratio of Ki for human adenosine A1 receptor to Ki for human adenosine A2A receptor
Homo sapiens [8] = species on record: Homo sapiens; test: Selectivity ratio of Ki for human adenosine A1 receptor to Ki for human adenosine A2B receptor
Homo sapiens [9] = species on record: Homo sapiens; test: Selectivity ratio of Ki for human adenosine A2A receptor to Ki for human adenosine A2B receptor
[10] = tested on: adenosine A3/A2A receptor ratio (Homo sapiens); test: Selectivity ratio of Ki for human adenosine A2A receptor to Ki for human adenosine A3 receptor

| Compound | Ki (Adenosine receptor A1) [nM] | Ki (Adenosine receptor A2a) [nM] | Ki (Adenosine receptor A2b) [nM] | Ki (Adenosine receptor A3) [nM] | also measured |
| --- | --- | --- | --- | --- | --- |
| Cc1sc2nc(-c3sc(NC(=O)c4ccco4)nc3-c3ccccc3)nc(N)c2c1C | 12000 | 5950 | > 10000 | 746 | Ratio Ki (Homo sapiens [1]): 8; Ratio Ki (Homo sapiens [2]): > 13; Ratio Ki [3]: 16 |
| COc1ccc(C(=O)Nc2nc(-c3ccccc3)c(-c3nc(N)c4c5c(sc4n3)CCCC5)s2)cc1 | > 10000 | > 10000 | > 10000 | > 10000 | – |
| O=C(Nc1nc(-c2ccccc2)c(-c2ccncc2)s1)c1ccco1 | 0.58 | 6.65 | 2.78 | 9.36 | Ratio Ki [4]: 16; Ratio Ki (Homo sapiens [5]): 11 |
| Nc1nc(-c2sc(NC(=O)c3ccccc3)nc2-c2ccccc2)nc2sc3c(c12)CCCC3 | > 10000 | > 10000 | > 10000 | > 10000 | – |
| O=C(Nc1nc(-c2ccccc2)c(-c2nc3ccccc3c(=O)[nH]2)s1)c1ccco1 | > 10000 | 8780 | > 10000 | 3930 | – |
| Cc1ccc(C(=O)Nc2nc(-c3ccccc3)c(-c3nc(N)nc(N(C)C)n3)s2)cc1 | 3630 | 562 | > 30000 | 816 | – |
| Cc1ccc(C(=O)Nc2nc(-c3ccccc3)c(-c3nc(N)c4c(C)c(C)sc4n3)s2)cc1 | > 30000 | > 30000 | > 10000 | 1380 | – |
| Nc1nc(-c2sc(NC(=O)c3ccco3)nc2-c2ccccc2)nc2sc3c(c12)CCCC3 | > 10000 | 14400 | > 10000 | 36600 | – |
| O=C(Nc1nc(-c2ccccc2)c(C(=O)c2ccccn2)s1)c1ccco1 | 406 | 74.7 | 9110 | 951 | Ratio Ki (Homo sapiens [6]): 13; Ratio Ki (Homo sapiens [7]): 5 |
| Cc1sc2nc(-c3sc(NC(=O)c4ccccc4)nc3-c3ccccc3)nc(N)c2c1C | 7240 | 4870 | > 10000 | 676 | – |
| COc1ccc(C(=O)Nc2nc(-c3ccccc3)c(C(=O)c3ccccn3)s2)cc1 | 688 | 128 | > 10000 | 201 | Ratio Ki (Homo sapiens [6]): 1.6; Ratio Ki (Homo sapiens [7]): 5.7 |
| O=C(Nc1nc(-c2ccccc2)c(-c2ccccn2)s1)c1ccco1 | 276 | 193 | 841 | 2040 | Ratio Ki (Homo sapiens [8]): 0.33; Ratio Ki (Homo sapiens [9]): 0.23 |
| CN(C)c1nc(N)nc(-c2sc(NC(=O)c3ccco3)nc2-c2ccccc2)n1 | 536 | 179 | 8000 | 918 | Ratio Ki (Homo sapiens [7]): 3; Ratio Ki [10]: 5 |
| COc1ccc(C(=O)Nc2nc(-c3ccccc3)c(-c3nc(N)c4c(C)c(C)sc4n3)s2)cc1 | > 100000 | > 30000 | > 10000 | 2470 | – |
| Cc1sc2nc(-c3sc(NC(=O)c4ccco4)nc3-c3ccccc3)[nH]c(=O)c2c1C | > 10000 | > 100000 | > 10000 | > 10000 | – |
| COc1ccc(C(=O)Nc2nc(-c3ccccc3)c(C(=O)c3cccnc3)s2)cc1 | > 10000 | > 10000 | > 10000 | > 10000 | – |
| CN(C)c1nc(N)nc(-c2sc(NC(=O)c3ccccc3)nc2-c2ccccc2)n1 | 801 | 327 | > 10000 | 567 | – |
| O=C(Nc1nc(-c2ccccc2)c(C(=O)c2cccnc2)s1)c1ccco1 | 177 | 552 | > 10000 | 1870 | – |
| COc1ccc(C(=O)Nc2nc(-c3ccccc3)c(-c3nc(N)nc(N(C)C)n3)s2)cc1 | 10400 | 2010 | > 10000 | 2640 | – |
| Cc1ccc(C(=O)Nc2nc(-c3ccccc3)c(-c3nc(N)c4c5c(sc4n3)CCCC5)s2)cc1 | > 10000 | > 10000 | > 10000 | > 10000 | – |
